Assay results from ChEMBL document CHEMBL4346681, “Anticancer activity of the thiosemicarbazones that are based on di-2-pyridine ketone and quinoline moiety” (Eur J Med Chem, 2019).
Calls of active or inactive are those of the source. No cut-off for these calls is given here.

How the values were obtained:
HCT-116 [1] = assay: Induction of apoptosis in human HCT116 cells expressing wild type p53 assessed as decrease in cyclin D1 expression level at 4 times antiproliferative IC50 incubated for 24 hrs by Western blot analysis relative to control; assay type: functional
Procedure, shortened: (§1)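 HCT 116 p53+/+ or MCF-7 cells, 0.5·10^6 per dish, overnight, then 24 h at four-fold IC50. Lysed in RIPA buffer with protease/phosphatase inhibitors and EDTA. 20 µg protein per lane on SDS-PAGE, transferred to nitrocellulose, blocked in 5% milk/TPBS. Primary antibodies 1:1000 overnight at 4°C, then HRP secondary, chemiluminescence. Densitometry normalized to β-actin; at least three experiments.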

HCT-116 [2] = assay: Induction of apoptosis in human HCT116 cells expressing wild type p53 assessed as decrease in cdc2 expression level at 4 times antiproliferative IC50 incubated for 24 hrs by Western blot analysis relative to control; assay type: functional; procedure, shortened: as §1
HCT-116 [3] = assay: Induction of cell cycle arrest in human HCT116 cells expressing wild type p53 assessed as cell accumulation at S phase at 0.5 uM incubated for 48 hrs by cell counter based assay (reference value: 11.7 to 13.15%); assay type: functional
Calf thymus DNA = assay: Binding affinity to calf thymus DNA assessed as hypochromism incubated for 1.5 hrs by spectrophotometric method; assay type: nucleic-acid assay; set-up: concentration or dose not given beside the values; details: Bos taurus
Procedure, shortened: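 CT-DNA in 10 mM Tris-HCl pH 7.9, purity checked by A260/A280 >1.8, concentration from A260 (ε 6,600 M-1cm-1). Compounds from 8.35 mM DMSO stock diluted to 25, 12.5, 6 and 3 μM in Tris buffer. Incubated with 18 μM CT-DNA for 1.5 h at 37°C. UV-vis spectra recorded over 200–500 nm.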

MCF7 [4] = assay: Induction of apoptosis in human MCF7 cells assessed as early apoptotic cells at 0.5 uM incubated for 48 hrs by annexin-V-FITC staining based cell counter assay (reference value: 0.35%); assay type: functional
U-251 [5] = assay: Induction of cell cycle arrest in human U251 cells assessed as cell accumulation at S phase at 0.5 uM incubated for 48 hrs by cell counter based assay (reference value: 28.85 to 33%); assay type: functional
MCF7 [6] = assay: Induction of apoptosis in human MCF7 cells assessed as decrease in cdc2 expression level at 4 times antiproliferative IC50 incubated for 24 hrs by Western blot analysis relative to control; assay type: functional; procedure, shortened: as §1
MCF7 [7] = assay: Induction of apoptosis in human MCF7 cells assessed as decrease in cyclin D1 expression level at 4 times antiproliferative IC50 incubated for 24 hrs by Western blot analysis relative to control; assay type: functional; procedure, shortened: as §1
HCT-116 (Homo sapiens) = assay: Induction of oxidative stress in human HCT116 cells assessed as reactive oxygen species generation at 1 uM incubated for 24 hrs by CellROX green/Hoechst 33342 staining based assay
MCF7 [8] = assay: Induction of apoptosis in human MCF7 cells assessed as death cells at 0.5 uM incubated for 48 hrs by annexin-V-FITC staining based cell counter assay (reference value: 7.55%); assay type: functional
U-251 [9] = assay: Induction of cell cycle arrest in human U251 cells assessed as cell accumulation at G0/G1 phase at 0.5 uM incubated for 48 hrs by cell counter based assay (reference value: 63.5 to 65.1%); assay type: functional
MCF7 [10] = assay: Induction of cell cycle arrest in human MCF7 cells assessed as cell accumulation at G0/G1 phase at 0.5 uM incubated for 48 hrs by cell counter based assay (reference value: 50.1 to 51.48%); assay type: functional
U-251 [11] = assay: Induction of apoptosis in human U251 cells assessed as viable cells at 0.5 uM incubated for 48 hrs by annexin-V-FITC staining based cell counter assay (reference value: 82.75 to 85.65%); assay type: functional; details: U-251, 48 h, read-out: Activity
MCF7 [12] = assay: Decrease in p21 protein expression in human MCF7 cells at 4 times antiproliferative IC50 incubated for 24 hrs by Western blot analysis relative to control; assay type: functional; set-up: scale not given: the % may be the effect or the level left; procedure, shortened: as §1
MCF7 [13] = assay: Induction of apoptosis in human MCF7 cells assessed as increase in cleaved PARP expression level at 4 times antiproliferative IC50 incubated for 24 hrs by Western blot analysis; assay type: functional, cell-based; procedure, shortened: as §1

| SMILES | inhibition (INH) (HCT-116 [1]) [%] | inhibition (HCT-116 [2]) | Activity (HCT-116 [3]) | Activity (Calf thymus DNA) [%] | Activity (MCF7 [4]) [%] | Activity (U-251 [5]) | inhibition (MCF7 [6]) | inhibition (INH) (MCF7 [7]) [%] | Activity (HCT-116 (Homo sapiens)) | Activity (MCF7 [8]) [%] | Activity (U-251 [9]) | Activity (MCF7 [10]) | viability at 0.5 µM (U-251 [11]) [%] | Activity (MCF7 [12]) [%] | Activity (MCF7 [13]) | inhibition (HCT-116 [1]) | inhibition (INH) (HCT-116 [2]) [%] | inhibition (INH) (MCF7 [6]) [%] |
| --- | --- | --- | --- | --- | --- | --- | --- | --- | --- | --- | --- | --- | --- | --- | --- | --- | --- | --- |
| Fc1ccc(N2CCN(C(=S)N/N=C\c3ccccn3)CC2)cc1 | 90 | inactive | 18.2 - 19.76% | 11 | 12 | 40.9 - 41% | Active | 90 | Active | 1.3 | 48.8 - 50% | 26.9 - 27.95% | 83.9 to 86.7 |  |  |  |  |  |
| O=[N+]([O-])c1ccc(N2CCN(C(=S)N/N=C\c3ccc4ccccc4n3)CC2)cc1 | 90 |  | 19.52 - 22.1% | 5.8 | 4.05 | 33.15 - 36.3% |  |  |  | 0.6 | 53.3 - 57.65% | 29.45 - 29.7% | 89.4 to 90 | 50 | Active |  |  |  |
| O=[N+]([O-])c1ccc(N2CCN(C(=S)N/N=C\c3ccccn3)CC2)cc1 |  |  | 21.1 - 23.22% | 24.7 | 9.5 | 39.3 - 40.7% |  |  | Active | 1.9 | 46.3 - 49.6% | 19.73 - 22.7% | 73.3 to 75.9 |  |  | inactive |  |  |
| S=C(N/N=C\c1ccc2ccccc2n1)N1CCN(c2ccc(Cl)c(Cl)c2)CC1 | 90 | inactive | 20 - 20.46% | 3.7 | 10.55 | 39.55 - 44.1% |  |  |  | 3.4 | 42.2 - 48.6% | 24.4 - 25% | 80 |  |  |  |  |  |
| N#Cc1ccc(N2CCN(C(=S)NN=C(c3ccccn3)c3ccccn3)CC2)cc1 | 70 | inactive | 16.2 - 18.32% | 10.3 | 5.9 | 41.4 - 42.6% | Active |  | Active | 1.9 | 45.4 - 47.4% | 37.15 - 39.8% | 65.6 to 69.2 |  |  |  |  |  |
| S=C(NN=C(c1ccccn1)c1ccccn1)N1CCN(c2ccc(Cl)c(Cl)c2)CC1 | 80 | inactive | 18.9 - 20.14% | 15.2 | 6.45 | 38.65 - 39.6% | Active | 80 | Active | 3.45 | 48.3 - 50.05% | 35 - 36.4% | 58.5 to 64.9 | 30 |  |  |  |  |
| FC(F)(F)c1ccc(N2CCN(C(=S)N/N=C\c3ccc4ccccc4n3)CC2)nc1 |  |  | 20.3 - 20.9% | 28.7 | 5.55 | 43.2 - 43.3% |  |  | Active | 2.6 | 47.3 - 47.75% | 20.55 - 23.8% | 59.3 to 64.8 |  | Active | inactive | 70 | 70 |
| COc1ccc(N2CCN(C(=S)N/N=C\c3ccccn3)CC2)cc1 |  |  | 14.5 - 16.96% |  | 8.6 | 38.25 - 41.5% | Active | 70 |  | 2.1 | 48.1 - 51.55% | 34 - 37.28% | 90.5 to 91.1 |  |  |  |  |  |
